From PubChem BioAssay
The list is not random: actives were taken first. Their share in the collection is about 1.9%.
Runt-SMMHC FRET = inhibitors of human RUNX1 Runt domain binding to CBFb-SMMHC; Q01196+Q13951; Cerulean-Runt/Venus-CBFb-SMMHC FRET ratio 530/480, 1 h; inhibition, % at 20 µM; 220,000 compounds, 0.74% hits;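 active = mean inhibition across duplicate retests at 20 µM reaching about 50%, limit read from the data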;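 note: inhibitors lower the FRET ratio by blocking Runt binding to CBFb-SMMHC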
Target sequence (Q01196 whole entry, looked up, the tested form may be a part): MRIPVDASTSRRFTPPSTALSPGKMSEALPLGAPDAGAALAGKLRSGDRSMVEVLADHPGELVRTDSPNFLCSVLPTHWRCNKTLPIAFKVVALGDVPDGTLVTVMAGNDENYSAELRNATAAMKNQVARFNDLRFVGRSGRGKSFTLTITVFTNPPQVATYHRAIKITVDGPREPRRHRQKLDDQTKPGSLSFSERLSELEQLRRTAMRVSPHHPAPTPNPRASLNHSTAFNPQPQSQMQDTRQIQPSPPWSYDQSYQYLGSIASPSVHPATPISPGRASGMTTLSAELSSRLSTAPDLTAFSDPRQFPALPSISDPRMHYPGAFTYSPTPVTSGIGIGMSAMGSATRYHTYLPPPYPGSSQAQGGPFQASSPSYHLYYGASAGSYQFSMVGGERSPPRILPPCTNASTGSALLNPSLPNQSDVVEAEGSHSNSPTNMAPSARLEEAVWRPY
Target sequence (Q13951 whole entry, looked up, the tested form may be a part): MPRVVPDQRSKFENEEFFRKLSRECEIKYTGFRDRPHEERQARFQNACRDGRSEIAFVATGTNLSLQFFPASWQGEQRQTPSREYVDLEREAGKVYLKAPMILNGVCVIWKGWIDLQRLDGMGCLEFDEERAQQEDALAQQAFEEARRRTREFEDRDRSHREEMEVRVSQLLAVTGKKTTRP
Runt-CBFb FRET = inhibitors of human RUNX1 Runt domain binding to CBFb | Cerulean-Runt/Venus-CBFb FRET ratio 530/480, 1 h | inhibition, % at 20 µM | 220,000 compounds, 0.46% hits | AID 1496;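 active = inhibition over about 50% at 20 µM in the single-dose screen, limit read from the data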
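Buffer or medium: Tris pH 7.5 buffer with BSA. Assay system: Cerulean-labeled Runt domain protein. Amount: each fluorescent fusion protein 100 nM. Read-out basis: loss of energy transfer signal. Incubation: 1 h compound exposure, room temperature. Probe or stimulus: Venus-CBFb binding partner, 100 nM. Detection: FRET, excitation 422 nm, emission at 530 and 480 nm.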
RanGTP-Imp inh = inhibitors of RanGTP-importin-beta interaction, primary screen, biochemical, FRET, CFP-Ran, YFP-importin-beta, homogeneous | 300,000 compounds, 1.1% hits | cell-free CFP-Ran/YFP-importin-beta FRET ratio | AID 2216 | inhibition, % (no concentration beside the values);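 active = more than half of the replicate wells show a fall in the fluorescence ratio signal beyond about 16%, limit read from the data, passing the limit was not always enough; inconclusive = exactly half of the replicate wells pass the set limit; inactive = fewer than half of replicates pass the limit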
Hck Nef HTS = human Hck-Nef kinase inhibition | AID 463187 | P08631 | inhibition, % at 20 µM | Recombinant Hck-YEEI plus Nef, Z-Lyte FRET kinase assay | 220,000 compounds, 0.68% hits;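 active = Hck-Nef kinase inhibition above about 50%, limit read from the data; inactive = inhibition below that limit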
TbHK1 inh = blocks Trypanosoma brucei hexokinase 1 activity. recombinant TbHK1, G6PDH-coupled NADH A340. inhibition, % at 10 µM. 220,000 compounds, 0.11% hits;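 active = inhibition of 50% or more in the single-dose primary screen; inactive = inhibition below 50%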
Hck-Nef confirm = Hck-Nef kinase inhibition, confirmation. shares compounds with Hck Nef HTS. Recombinant Hck-YEEI:Nef, Z-Lyte FRET kinase assay. calls only at 10 µM. 1,300 compounds, 28% hits;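 active = average inhibition of at least 50%, with Z-scores no higher than 3 in both the phospho-tyrosine peptide and fluorescence counterscreens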
Large screens that a line does not name were inactive (follow-up assays come after a bar, where shown).

O=C(NCCN1C(=O)S/C(=C\c2cccs2)C1=O)c1ccc(=O)[nH]c1	none
O=C(O)c1cccc(-n2cccc2/C=C2/NC(=O)N(c3cccc(Cl)c3)C2=O)c1	none
CSc1ccc(NC(=O)C(C)N2CCN(C)CC2)cc1 (centres undefined)	none (no result: Runt-SMMHC FRET, Runt-CBFb FRET, Hck Nef HTS, TbHK1 inh)
Cc1ccc(C2=NN(C(=O)CSc3nc4ncc(Cl)cc4[nH]3)C(c3ccco3)C2)cc1 (centres undefined)	Hck Nef HTS 77 | Hck-Nef confirm inactive
Cc1ccc(C)c(C2NC(=O)c3ccccc3N2)c1 (centres undefined)	none
CCN(CC)c1ccc2c(Cl)cc(=O)oc2c1	RanGTP-Imp inh 73.7, Hck Nef HTS 66.4
CCc1ccc(NC(=O)CN(c2cc(C)cc(C)c2)S(=O)(=O)c2c(C)[nH]c(=O)[nH]c2=O)cc1	RanGTP-Imp inh 21 (no result: Runt-SMMHC FRET, Runt-CBFb FRET, Hck Nef HTS, TbHK1 inh)
Cc1cccn2c(=O)c3cc(C#N)c(=N)n(Cc4cccnc4)c3nc12	none (no result: Runt-SMMHC FRET, Runt-CBFb FRET, RanGTP-Imp inh)
CCCc1cc2c(=O)c(-c3cscn3)c(C(=O)OCC)oc2cc1O	RanGTP-Imp inh inconclusive
COc1ccc(CNC(=O)CCNS(=O)(=O)c2cccc3nsnc23)cc1	Hck Nef HTS 154 | Hck-Nef confirm inactive
Cc1csc(SCC(=O)NC(C)C2CC3CCC2C3)n1 (centres undefined)	none (no result: Runt-SMMHC FRET, Runt-CBFb FRET, Hck Nef HTS, TbHK1 inh)
COc1cc2c(cc1OC)CN(CC(=O)Nc1ccc(F)cc1F)CC2	RanGTP-Imp inh 19.5 (no result: Runt-SMMHC FRET, Runt-CBFb FRET, Hck Nef HTS, TbHK1 inh)
O=C(CSc1nc(-c2ccc(F)cc2)nc2c1Cc1ccccc1O2)Nc1cccc(C(=O)O)c1	Hck Nef HTS 153 | Hck-Nef confirm active
CCC1OC2(C)OC(=N)C1(C#N)C(C#N)(C#N)C2c1ccccc1 (centres undefined)	RanGTP-Imp inh 33
O=C1NC(=S)S/C1=C\C=C\c1ccc([N+](=O)[O-])o1	Hck Nef HTS 56 (no result: RanGTP-Imp inh) | Hck-Nef confirm active
COc1cc(C2c3sc(=O)[nH]c3SC3C4CCC(C4)C23)ccc1O (centres undefined)	none
Cc1cccc(NC(=O)CSc2nc(COc3ccccc3)nc3ccccc23)c1C	Hck Nef HTS 60 | Hck-Nef confirm inactive
COc1cc(C)c(COc2ncnc3ccccc23)cc1OC	none (no result: Runt-SMMHC FRET, Runt-CBFb FRET, Hck Nef HTS, TbHK1 inh)
CCOc1ccc(CN(C(=O)c2cc(=O)c3cc(C)cc(C)c3o2)C2CCS(=O)(=O)C2)cc1 (centres undefined)	none (no result: Runt-SMMHC FRET, Runt-CBFb FRET, Hck Nef HTS, TbHK1 inh)
CN1C(=O)/C(=C/c2ccc(C(=O)Nc3ccc(O)cc3C(=O)O)cc2)SC1=S	none (no result: Runt-SMMHC FRET, Runt-CBFb FRET, Hck Nef HTS, TbHK1 inh)
CCCOc1ccccc1C1NC(=O)NC(C)=C1C(=O)OCCOCC (centres undefined)	none
CC(=O)Nc1ccc(-c2ccc(NC(C)=O)cc2)cc1	none
CCN(CC)c1nc2ccccc2nc1-n1nc(C)cc1C	RanGTP-Imp inh inconclusive, Hck Nef HTS 103.4 | Hck-Nef confirm inactive
COc1ccc(CNCc2ccncc2)c(OC)c1	none (no result: Runt-SMMHC FRET, Runt-CBFb FRET, Hck Nef HTS, TbHK1 inh)
NS(=O)(=O)c1ccc(CNC(=O)c2sccc2-c2ccccc2)cc1	none (no result: Runt-SMMHC FRET, Runt-CBFb FRET, Hck Nef HTS, TbHK1 inh)
O=C(C#Cc1ccccc1)Nc1cccc(F)c1	none (no result: Runt-SMMHC FRET, Runt-CBFb FRET, Hck Nef HTS, TbHK1 inh)
CCn1nc(NC(=O)C2CCCO2)c2cc3cccc(C)c3nc21 (centres undefined)	Runt-SMMHC FRET 81, RanGTP-Imp inh 58, Hck Nef HTS 55 | Hck-Nef confirm inactive
CCc1ccc(CN2CCC(n3nccc3NC(=O)c3ccccc3Cl)CC2)cc1	none (no result: Runt-SMMHC FRET, Runt-CBFb FRET, Hck Nef HTS, TbHK1 inh)
CCCC(=O)Nc1ccc(Cl)c(NC(=O)c2cccc(OC)c2)c1	RanGTP-Imp inh inconclusive, Hck Nef HTS 60 | Hck-Nef confirm inactive
Cc1cc(C)cc(NC(=O)c2ccc(CSc3nnc(C)s3)cc2)c1	Hck Nef HTS 101 | Hck-Nef confirm inactive
CCOC(=O)C1ON2CCCCC2C1(O)C(F)(F)F (centres undefined)	none
CCCCCCc1cc2cc(C(=O)Nc3ccccc3)c(=O)oc2cc1O	Runt-SMMHC FRET 58, Runt-CBFb FRET 113, RanGTP-Imp inh 117, Hck Nef HTS 72 | Hck-Nef confirm inactive
COc1ccccc1/C=C/C=N/NC(=O)c1cc(-c2ccco2)[nH]n1	Hck Nef HTS 59 | Hck-Nef confirm inactive
COc1cc([N+](=O)[O-])cc(/C=N/NC(=O)C(C)Nc2ccccc2C)c1O (centres undefined)	Hck Nef HTS 101 | Hck-Nef confirm active
CCCC1C2CN(C(C)C)CC=C2C(C#N)=C(N)C1(C#N)C#N (centres undefined)	RanGTP-Imp inh 88.6
CCN1CCN(C(=S)c2ccc(Cl)cc2)CC1	none
N#Cc1ccc(CN2CCN(C(=O)Cn3nc(C(N)=O)c4ccccc4c3=O)CC2)cc1	none (no result: Runt-SMMHC FRET, Runt-CBFb FRET, Hck Nef HTS, TbHK1 inh)
O=C(CC1CC2CCC1C2)NC1CCCCCCC1 (centres undefined)	none (no result: Runt-SMMHC FRET, Runt-CBFb FRET, Hck Nef HTS, TbHK1 inh)
N#C/C(=C\c1ccc(OC(=O)c2ccc(Cl)s2)cc1)c1nc2ccccc2[nH]1	Hck Nef HTS 56 | Hck-Nef confirm active
O=C1CC(=O)c2c1cccc2[N+](=O)[O-]	Hck Nef HTS 75 (no result: RanGTP-Imp inh)
CCOC(=O)c1cnc2ccc(OCC)cc2c1N1CCN(c2ccccc2OC)CC1	Hck Nef HTS 77 | Hck-Nef confirm active
CCCCOc1ccccc1C1C(C(=O)OC)=CN(CC)C=C1C(=O)OC	RanGTP-Imp inh 107.5, Hck Nef HTS 61.9
Cc1cc(C)c(NC(=O)CS(=O)CC(=O)N2CCN(c3cccc(C)c3C)CC2)c(C)c1 (centres undefined)	none (no result: Runt-SMMHC FRET, Runt-CBFb FRET, Hck Nef HTS, TbHK1 inh)
Cc1ccccc1Cn1cc(NC(=O)c2cc(C3CC3)on2)cn1	none
COc1ccc(-c2noc(CSc3nc(-c4ccccc4)cc(=O)[nH]3)n2)cc1OC	Hck Nef HTS 54 | Hck-Nef confirm inactive
CCOC(=O)C1=C(CSc2nc3c(cc2C#N)CN(C)CC3)OC(N)=C(C#N)C1c1ccncc1 (centres undefined)	Runt-SMMHC FRET 74, RanGTP-Imp inh 21
CN(CC(=O)Nc1ccc(Cl)c(C(F)(F)F)c1)C(=O)c1ccc(N2CCOCC2)c([N+](=O)[O-])c1	none (no result: Runt-SMMHC FRET, Runt-CBFb FRET, Hck Nef HTS, TbHK1 inh)
COc1ccc(-c2csc(NC(=O)CSc3nc(C)nc4sc(C(=O)O)c(C)c34)n2)cc1	Hck Nef HTS 96 | Hck-Nef confirm active
Cc1cccn2c(=O)c3cc(C#N)c(=N)n(CC4CCCO4)c3nc12 (centres undefined)	none (no result: Runt-SMMHC FRET, Runt-CBFb FRET, RanGTP-Imp inh)
CCc1c(C)c2ccc(OCC(=O)OC)cc2oc1=O	none
O=c1[nH]c(CSc2ncnc3sc(-c4ccccc4)cc23)nc2ccccc12	Hck Nef HTS 54.2 | Hck-Nef confirm inactive
O=C(O)COc1ccc(/C=N/NC(=O)c2ccc(-c3csc(Nc4ccc(Cl)cc4)n3)cc2)cc1	Hck Nef HTS 75 | Hck-Nef confirm active
CCc1c(C)c(C#N)c2nc3ccccc3n2c1-n1nc(C)cc1C	none
Cc1ccnc(NC(=O)CNC(=O)c2ccccc2Br)c1	none (no result: Runt-SMMHC FRET, Runt-CBFb FRET, Hck Nef HTS, TbHK1 inh)
CCOc1cc(/C=N/NC(=O)c2ccc(-c3csc(Nc4ccc(C)cc4)n3)cc2)ccc1OCC(=O)O	Hck Nef HTS 52 (no result: RanGTP-Imp inh) | Hck-Nef confirm inactive
